According to ChEMBL document CHEMBL3425464, “HM30181 Derivatives as Novel Potent and Selective Inhibitors of the Breast Cancer Resistance Protein (BCRP/ABCG2)” (J Med Chem, 2015):

Assays:
ABCB1 (P-gp) = ABCB1 (P-gp) (Homo sapiens, UniProt P08183); assay: Inhibition of ABCB1 in human A2780adr cells at 10 uM pre-incubated for 30 mins followed by calcein AM addition and further incubated for 60 mins by calcein AM assay; type: cell-based, A2780 ADR; details: probe calcein AM
[1] = target: Multidrug resistance-associated protein 1 (Homo sapiens, UniProt P33527); assay: Inhibition of MRP1 in human H69AR cells at 10 uM pre-incubated for 30 mins followed by calcein AM addition and further incubated for 60 mins by calcein AM assay; details: 1 h
[2] = target: T1, Broad substrate specificity ATP-binding cassette transporter ABCG2 (Homo sapiens, UniProt Q9UNQ0); assay: Inhibition of GFP-tagged human BCRP expressed in MDCK2 cells up to 10 uM pre-incubated for 30 mins followed by Hoechst 33342 addition and further incubated for 120 mins by Hoechst 33342 accumulation assay; type: cell-based; details: mdck-ii, 2 h
T1 sequence (Q9UNQ0 whole entry): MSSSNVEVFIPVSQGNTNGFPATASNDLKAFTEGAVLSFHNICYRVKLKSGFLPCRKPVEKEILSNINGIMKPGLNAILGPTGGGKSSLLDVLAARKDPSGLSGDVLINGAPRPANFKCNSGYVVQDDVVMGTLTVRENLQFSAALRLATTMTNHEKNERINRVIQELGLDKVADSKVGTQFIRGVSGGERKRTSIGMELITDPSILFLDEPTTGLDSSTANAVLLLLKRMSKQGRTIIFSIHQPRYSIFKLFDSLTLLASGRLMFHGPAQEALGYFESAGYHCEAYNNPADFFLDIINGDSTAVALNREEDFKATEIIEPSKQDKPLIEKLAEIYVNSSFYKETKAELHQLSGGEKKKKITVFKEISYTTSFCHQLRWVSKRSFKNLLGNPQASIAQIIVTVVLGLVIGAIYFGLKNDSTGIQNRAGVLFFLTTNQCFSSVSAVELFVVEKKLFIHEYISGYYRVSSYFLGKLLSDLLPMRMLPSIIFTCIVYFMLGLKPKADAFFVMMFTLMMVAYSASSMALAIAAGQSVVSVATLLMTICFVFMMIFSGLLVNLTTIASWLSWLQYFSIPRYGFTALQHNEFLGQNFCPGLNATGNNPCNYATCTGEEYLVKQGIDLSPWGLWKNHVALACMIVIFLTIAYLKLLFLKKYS
In short: (§1)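 MDCK II cells stably carrying human BCRP cDNA C-terminally fused to GFP are washed in KHB, pH 7.4. About 30,000 cells/well are preincubated 30 min at 37 °C with compound up to 10 μM (DMSO ≤0.1%, methanol ≤5% for poorly soluble compounds). Hoechst 33342 is added from a 10 μM solution, and fluorescence (ex 355/em 460) is read every 60 s for 120 min. The steady-state mean (100–109 min) is fitted to a four-parameter logistic curve.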

[3] = Solubility in water; type: physicochemical; details: buffer
[4] = Solubility in DMSO; type: physicochemical
BCRP (ABCG2) [5] = target: T2, BCRP (ABCG2) (Homo sapiens, UniProt Q9UNQ0); assay: Inhibition of GFP-tagged human BCRP expressed in MDCK2 cells pre-incubated for 30 mins followed by Hoechst 33342 addition and further incubated for 120 mins by Hoechst 33342 accumulation assay relative to XR9577; type: cell-based, MDCK-II; details: MDCK2 cells expressing GFP-tagged human BCRP, probe Hoechst 33342, read-out: Imax
T2 sequence (Q9UNQ0 whole entry): T1 sequence (Q9UNQ0 whole entry)

[6] = target: T1, Broad substrate specificity ATP-binding cassette transporter ABCG2; assay: Inhibition of GFP-tagged human BCRP expressed in MDCK2 cells pre-incubated for 30 mins followed by Hoechst 33342 addition and further incubated for 120 mins by Hoechst 33342 accumulation assay; type: cell-based, MDCK-II; in short: as §1
[7] = Ratio of GI50 for wild type MDCK2 cells by MTT assay to IC50 for GFP-tagged human BCRP expressed in MDCK2 cells by Hoechst 33342 accumulation assay; set-up: species or system MDCK-II
In short: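 Ratio of two values. […] Read at 570/690 nm as % of medium control; n = 3, each in quadruplicate. IC50 came from Hoechst 33342 accumulation in MDCK II BCRP-GFP cells: 2 h at 37 °C, steady-state fluorescence, four-parameter fit.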

[8] = target: T1, Broad substrate specificity ATP-binding cassette transporter ABCG2; assay: Inhibition of human BCRP expressed in MDCK2 cells assessed as reversal of multidrug resistance by measuring increase in SN-38-induced cytotoxicity at 3 uM after 72 hrs by MTT assay; type: cell-based; details: mdck-ii
In short: (§2)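 MDCK II BCRP cells are seeded at 3000/well and allowed to attach for 6 h at 37 °C, 5% CO2. They are then exposed to SN-38 (up to 100 μM) alone or together with 3 μM or 5 μM modulator for 72 h. MDCK II wild-type cells given SN-38 serve as the comparison. MTT is added for 1 h, formazan is dissolved in DMSO, and absorbance is read at 570 nm with 690 nm background.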

[9] = Intrinsic cytotoxicity against wild type MDCK2 cells assessed as reduction in cell viability after 72 hrs by MTT assay; type: cell-based, Canis lupus familiaris, MDCK-II; details: dog
In short: (§3)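 Cells are seeded at 3000/well and allowed to attach for 6 h at 37 °C, 5% CO2. They are then exposed to compound in medium, up to 100 μM final (DMSO ≤1.0%), for 72 h. Controls are medium alone (negative) and 10% DMSO (positive). MTT is added for 1 h, formazan is dissolved in DMSO, and absorbance is read at 570 nm minus 690 nm. Viability is expressed as % of the negative control, and GI50 comes from a variable-slope sigmoidal fit. n = 3, each in quadruplicate.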

[10] = target: T1, Broad substrate specificity ATP-binding cassette transporter ABCG2; assay: Inhibition of human BCRP expressed in MDCK2 cells assessed as reversal of multidrug resistance by measuring increase in SN-38-induced cytotoxicity at 5 uM after 72 hrs by MTT assay; type: cell-based; details: mdck-ii; in short: as §2
[11] = Intrinsic cytotoxicity against BCRP expressing MDCK2 cells assessed as reduction in cell viability after 72 hrs by MTT assay; type: ADME, cell-based, Canis lupus familiaris, MDCK-II; details: dog; in short: as §3
BCRP (ABCG2) [12] = target: T2, BCRP (ABCG2); assay: Potency index, ratio of IC50 for Ko143 to IC50 for compound against GFP-tagged human BCRP expressed in MDCK2 cells by Hoechst 33342 accumulation assay; type: cell-based; details: MDCK2 cells expressing GFP-tagged human BCRP, probe Hoechst 33342, read-out: Ratio IC50
[13] = target: ATP-dependent translocase ABCB1 (Homo sapiens, UniProt P08183); assay: Inhibition of ABCB1 in human A2780adr cells pre-incubated for 30 mins followed by calcein AM addition and further incubated for 60 mins by calcein AM assay; type: cell-based, A2780 ADR
ATP-dependent translocase ABCB1, sequence (P08183 whole entry): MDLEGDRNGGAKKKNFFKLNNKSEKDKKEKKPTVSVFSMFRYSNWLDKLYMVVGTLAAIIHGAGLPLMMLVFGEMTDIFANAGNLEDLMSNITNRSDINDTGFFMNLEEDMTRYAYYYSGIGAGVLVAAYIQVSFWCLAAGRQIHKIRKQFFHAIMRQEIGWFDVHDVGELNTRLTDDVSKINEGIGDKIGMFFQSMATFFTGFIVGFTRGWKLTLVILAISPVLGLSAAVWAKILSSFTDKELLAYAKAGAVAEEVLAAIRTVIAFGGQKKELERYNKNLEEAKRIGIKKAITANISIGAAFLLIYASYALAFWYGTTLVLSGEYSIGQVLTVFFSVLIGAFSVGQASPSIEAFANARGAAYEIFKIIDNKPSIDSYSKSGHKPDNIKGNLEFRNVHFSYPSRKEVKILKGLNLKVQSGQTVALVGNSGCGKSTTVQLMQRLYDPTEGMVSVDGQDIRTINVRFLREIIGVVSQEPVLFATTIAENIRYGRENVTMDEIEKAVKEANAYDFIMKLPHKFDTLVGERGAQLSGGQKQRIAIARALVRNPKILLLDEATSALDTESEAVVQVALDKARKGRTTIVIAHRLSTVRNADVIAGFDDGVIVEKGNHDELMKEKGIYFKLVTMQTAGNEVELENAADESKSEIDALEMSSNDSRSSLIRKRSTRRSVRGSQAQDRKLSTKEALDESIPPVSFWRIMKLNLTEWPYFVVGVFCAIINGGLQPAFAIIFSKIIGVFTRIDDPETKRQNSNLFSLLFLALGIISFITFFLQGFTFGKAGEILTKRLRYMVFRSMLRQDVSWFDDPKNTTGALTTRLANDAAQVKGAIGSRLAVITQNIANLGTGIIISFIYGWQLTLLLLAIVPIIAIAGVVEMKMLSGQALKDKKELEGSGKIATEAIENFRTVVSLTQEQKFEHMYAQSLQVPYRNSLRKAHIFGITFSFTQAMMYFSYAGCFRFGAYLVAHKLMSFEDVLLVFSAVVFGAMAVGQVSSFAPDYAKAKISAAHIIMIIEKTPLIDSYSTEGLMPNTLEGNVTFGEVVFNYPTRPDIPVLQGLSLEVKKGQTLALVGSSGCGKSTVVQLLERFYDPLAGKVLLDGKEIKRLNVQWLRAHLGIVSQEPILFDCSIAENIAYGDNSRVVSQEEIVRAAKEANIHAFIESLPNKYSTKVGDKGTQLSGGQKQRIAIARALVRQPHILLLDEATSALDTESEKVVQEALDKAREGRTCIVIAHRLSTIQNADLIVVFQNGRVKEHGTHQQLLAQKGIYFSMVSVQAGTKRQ

ABCB1 (P-gp), sequence (P08183 whole entry): as above
Multidrug resistance-associated protein 1, sequence (P33527 whole entry): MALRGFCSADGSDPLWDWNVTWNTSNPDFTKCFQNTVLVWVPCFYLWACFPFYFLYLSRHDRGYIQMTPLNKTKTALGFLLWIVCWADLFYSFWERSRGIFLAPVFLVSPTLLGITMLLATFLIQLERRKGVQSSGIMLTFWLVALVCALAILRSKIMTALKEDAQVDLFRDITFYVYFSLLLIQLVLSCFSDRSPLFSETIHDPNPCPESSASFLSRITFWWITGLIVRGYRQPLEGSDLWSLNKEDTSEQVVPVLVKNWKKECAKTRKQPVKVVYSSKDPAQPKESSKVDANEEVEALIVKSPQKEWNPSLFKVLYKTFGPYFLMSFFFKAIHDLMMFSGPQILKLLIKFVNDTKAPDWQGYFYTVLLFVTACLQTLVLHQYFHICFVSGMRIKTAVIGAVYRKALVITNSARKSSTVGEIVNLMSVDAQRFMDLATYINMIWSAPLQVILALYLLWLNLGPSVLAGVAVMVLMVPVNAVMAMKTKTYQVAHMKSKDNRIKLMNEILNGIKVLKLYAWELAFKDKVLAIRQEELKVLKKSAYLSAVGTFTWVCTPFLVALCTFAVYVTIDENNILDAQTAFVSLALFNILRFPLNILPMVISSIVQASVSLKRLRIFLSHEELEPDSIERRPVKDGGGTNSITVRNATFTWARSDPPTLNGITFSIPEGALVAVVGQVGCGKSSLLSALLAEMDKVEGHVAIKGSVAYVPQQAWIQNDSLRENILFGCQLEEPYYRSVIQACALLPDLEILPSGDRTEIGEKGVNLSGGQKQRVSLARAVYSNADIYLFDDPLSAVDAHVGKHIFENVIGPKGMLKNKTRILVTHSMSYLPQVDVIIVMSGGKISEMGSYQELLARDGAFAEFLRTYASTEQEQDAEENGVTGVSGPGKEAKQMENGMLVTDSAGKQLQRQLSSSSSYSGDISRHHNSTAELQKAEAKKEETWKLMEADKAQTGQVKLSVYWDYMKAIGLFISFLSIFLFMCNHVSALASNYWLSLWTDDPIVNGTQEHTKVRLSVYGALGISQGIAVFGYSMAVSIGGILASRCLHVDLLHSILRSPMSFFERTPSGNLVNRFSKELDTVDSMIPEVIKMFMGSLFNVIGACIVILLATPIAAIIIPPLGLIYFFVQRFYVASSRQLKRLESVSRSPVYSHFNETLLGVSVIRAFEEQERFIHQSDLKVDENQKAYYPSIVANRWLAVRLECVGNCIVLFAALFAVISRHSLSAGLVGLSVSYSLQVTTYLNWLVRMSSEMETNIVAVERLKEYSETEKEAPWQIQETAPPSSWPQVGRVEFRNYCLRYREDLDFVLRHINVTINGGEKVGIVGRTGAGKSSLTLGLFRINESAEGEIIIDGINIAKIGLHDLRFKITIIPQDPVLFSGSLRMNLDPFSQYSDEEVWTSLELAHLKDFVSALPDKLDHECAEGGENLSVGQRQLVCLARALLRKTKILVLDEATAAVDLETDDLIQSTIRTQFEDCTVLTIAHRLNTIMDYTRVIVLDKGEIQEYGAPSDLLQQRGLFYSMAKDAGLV

inhibition at 1 h, 10 µM (ABCB1 (P-gp)) | inhibition (INH) [1] | inhibition (INH) [2] | solubility [3] | solubility [4] | Emax at 2 h (BCRP (ABCG2) [5]) | IC50 [6] | IC50 [13] | Compound | Ratio [7] | inhibition (INH) [8] | GI50 at 72 h [9] | inhibition (INH) [10] | GI50 at 72 h [11] | selectivity ratio (BCRP (ABCG2) [12])
< 25% | Not Active | Not Active | Insoluble | > 10 mM | – | – | – | CCCc1ccc(-n2nnc(-c3ccccc3NC(=O)c3ccc(C(F)(F)F)cc3)n2)cc1 | – | – | – | – | – | –
< 25% | Not Active | – | Insoluble | > 10 mM | 85% | 269 nM | – | COc1ccc(C(=O)Nc2ccccc2-c2nnn(-c3ccc(C(F)(F)F)cc3)n2)cc1OC | – | – | – | – | – | –
< 25% | Not Active | – | Insoluble | > 10 mM | 102% | 73 nM | – | COc1ccc(C(=O)Nc2ccccc2-c2nnn(-c3ccc(C(F)(F)F)cc3)n2)cc1 | 500 | Active | 34400 nM | Active | 40200 nM | 2
< 25% | Not Active | – | Insoluble | > 10 mM | 71% | 100 nM | – | Cc1ccc(-n2nnc(-c3ccccc3NC(=O)c3ccc([N+](=O)[O-])cc3)n2)cc1 | – | – | – | – | – | –
< 25% | Not Active | – | Insoluble | > 10 mM | 100% | 11200 nM | – | COc1cccc(-n2nnc(-c3ccccc3NC(=O)c3ccc(C(F)(F)F)cc3)n2)c1 | – | – | – | – | – | –
≥ 25% | Not Active | – | Insoluble | > 10 mM | 106% | 201 nM | 32800 nM | CCOc1ccc(-n2nnc(-c3ccccc3NC(=O)c3ccc(OC)c(OC)c3)n2)cc1 | – | – | – | – | – | –
– | – | – | – | – | – | 721 nM | – | O=C(Nc1ccccc1C(=O)Nc1ccc(CCN2CCc3ccccc3C2)cc1)c1cnc2ccccc2c1 | – | – | – | – | – | –
≥ 25% | Not Active | – | Insoluble | > 10 mM | 107% | 117 nM | 37200 nM | COc1ccc(-n2nnc(-c3ccccc3NC(=O)c3ccc(OC)c(OC)c3)n2)cc1 | – | – | – | – | – | –
< 25% | Not Active | – | Insoluble | > 10 mM | 91% | 79.4 nM | – | CCCc1ccc(C(=O)Nc2ccccc2-c2nnn(-c3ccc(OC)cc3)n2)cc1 | 1000 | – | 77600 nM | – | 60900 nM | 2
≥ 25% | Not Active | – | Insoluble | > 10 mM | 88% | 180 nM | 7730 nM | COc1ccc(C(=O)Nc2ccccc2-c2nnn(-c3ccccc3OC)n2)cc1 | – | – | – | – | – | –
< 25% | Not Active | – | Insoluble | > 10 mM | 65% | 137 nM | – | Cc1ccc(-n2nnc(-c3ccccc3NC(=O)c3ccc(C(F)(F)F)cc3)n2)cc1 | – | – | – | – | – | –
< 25% | Not Active | Not Active | Insoluble | > 10 mM | – | – | – | CCOc1ccc(-n2nnc(-c3ccccc3NC(=O)c3ccc([N+](=O)[O-])cc3)n2)cc1 | – | – | – | – | – | –
< 25% | Not Active | Not Active | Insoluble | > 10 mM | – | – | – | O=C(Nc1ccccc1-c1nnn(-c2ccc(C(F)(F)F)cc2)n1)c1ccc([N+](=O)[O-])cc1 | – | – | – | – | – | –
< 25% | Not Active | – | Insoluble | > 10 mM | 102% | 261 nM | – | COc1ccccc1-n1nnc(-c2ccccc2NC(=O)c2ccc([N+](=O)[O-])cc2)n1 | – | – | – | – | – | –
< 25% | Not Active | Not Active | Insoluble | > 10 mM | – | – | – | O=C(Nc1ccccc1-c1nnn(-c2ccc(C(F)(F)F)cc2)n1)c1ccc(C(F)(F)F)cc1 | – | – | – | – | – | –
< 25% | Not Active | – | Insoluble | > 10 mM | 93% | 106 nM | – | COc1ccc(-n2nnc(-c3ccccc3NC(=O)c3ccc(C(F)(F)F)cc3)n2)cc1 | – | – | – | – | – | –
< 25% | Not Active | – | Insoluble | > 10 mM | 61% | 118 nM | – | COc1ccc(-n2nnc(-c3ccccc3NC(=O)c3ccc([N+](=O)[O-])cc3)n2)cc1 | – | – | – | – | – | –
< 25% | Not Active | Not Active | Insoluble | > 10 mM | – | – | – | CCOc1ccc(-n2nnc(-c3ccccc3NC(=O)c3ccc(C(F)(F)F)cc3)n2)cc1 | – | – | – | – | – | –
< 25% | Not Active | – | Insoluble | > 10 mM | 58% | 78.9 nM | – | COc1cccc(-n2nnc(-c3ccccc3NC(=O)c3ccc([N+](=O)[O-])cc3)n2)c1 | – | – | – | – | – | –
< 25% | Not Active | – | Insoluble | > 10 mM | 63% | 184 nM | – | CCCc1ccc(-n2nnc(-c3ccccc3NC(=O)c3ccc([N+](=O)[O-])cc3)n2)cc1 | – | – | – | – | – | –
≥ 25% | Not Active | – | Insoluble | > 10 mM | 100% | 451 nM | 11000 nM | COc1ccccc1-n1nnc(-c2ccccc2NC(=O)c2ccc(C(F)(F)F)cc2)n1 | – | – | – | – | – | –
< 25% | Not Active | – | Insoluble | > 10 mM | 88% | 64.2 nM | – | CCCc1ccc(-n2nnc(-c3ccccc3NC(=O)c3ccc(OC)cc3)n2)cc1 | 1000 | – | 63200 nM | – | 61800 nM | 2
